Experimental data as given in ChEMBL document CHEMBL3259792 (Eur J Med Chem, 2014).

Experiments:
[1] = Cytotoxicity against human MT4 cells assessed as cell viability by MTT assay; format: cell-based
Method in brief: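 Mock-infected MT-4 cells exposed to a range of compound concentrations. Viable cells measured by MTT colorimetry at day 5. CC₅₀ = concentration causing 50% death of non-infected cells. Means of two to three independent experiments, each in triplicate.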

[2] = tested on: Human immunodeficiency virus 1; assay: Antiviral activity against HIV1 NL4.3 infected in human MT4 cells assessed as inhibition of virus-induced cell death measured after 5 days of infection by MTT method; format: functional, organism-based; conditions: Human immunodeficiency virus 1, NL4.3, MT4, 120 h
Method in brief: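 Lymphoid MT-4 cells (NIH AIDS Reagent Program) infected with HIV-1 NL4-3 in the presence of varying compound concentrations. On day 5 post-infection, viable cells were counted by MTT tetrazolium colorimetry. EC₅₀ = concentration inhibiting virus-induced cell death by 50%. Means of two to three independent experiments, each in triplicate.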

[3] = Selectivity index, ratio of CC50 for human MT4 cells to EC50 for HIV1 NL4.3 infected in human MT4 cells; format: toxicity, cell-based; conditions: read-out: Ratio CC50/EC50
Method in brief: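 Ratio CC₅₀/EC₅₀. CC₅₀ is from mock-infected MT-4 cells and EC₅₀ from HIV-1 NL4-3-infected MT-4 cells, both read by MTT at day 5 post-infection.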

[4] = tested on: Human immunodeficiency virus 1; assay: Antiviral activity against HIV1 harboring reverse transcriptase K103N mutant infected in human MT4 cells assessed as inhibition of virus-induced cell death measured after 5 days of infection by MTT method; format: functional, organism-based; conditions: Human immunodeficiency virus 1, MT4, 120 h
Method in brief: (§1)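 MT-4 cells infected with the named NNRTI-resistant HIV-1 RT mutant strain, in the presence of a range of compound concentrations. Viable cells counted at day 5 post-infection by tetrazolium (MTT) colorimetry. […] Mean of 2–3 independent experiments, each in triplicate.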

[5] = tested on: Human immunodeficiency virus 1; assay: Antiviral activity against HIV1 harboring reverse transcriptase Y181C mutant infected in human MT4 cells assessed as inhibition of virus-induced cell death measured after 5 days of infection by MTT method; format: functional, organism-based; conditions: Human immunodeficiency virus 1, MT4, 120 h; method in brief: as §1
[6] = tested on: Human immunodeficiency virus 1; assay: Antiviral activity against HIV1 harboring reverse transcriptase Y188L mutant infected in human MT4 cells assessed as inhibition of virus-induced cell death measured after 5 days of infection by MTT method; format: functional, organism-based; conditions: Human immunodeficiency virus 1, MT4, 120 h; method in brief: as §1
[7] = tested on: Human immunodeficiency virus 1; assay: Antiviral activity against HIV1 harboring reverse transcriptase K103N/Y181C double mutant infected in human MT4 cells assessed as inhibition of virus-induced cell death measured after 5 days of infection by MTT method; format: functional, organism-based; conditions: Human immunodeficiency virus 1, MT4, 120 h; method in brief: as §1
[8] = tested on: Human immunodeficiency virus 1; assay: Ratio of EC50 for HIV1 harboring reverse transcriptase K103N/Y181C double mutant to EC50 for wild type HIV1 NL4.3; format: functional
Method in brief: (§2)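 Fold change is the EC50 against the named mutant strain divided by the EC50 against wild-type HIV-1 NL4-3. […] Means of 2–3 independent experiments in triplicate.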

[9] = tested on: Human immunodeficiency virus 1; assay: Ratio of EC50 for HIV1 harboring reverse transcriptase K103N mutant to EC50 for wild type HIV1 NL4.3; format: functional; method in brief: as §2
[10] = tested on: Human immunodeficiency virus 1; assay: Ratio of EC50 for HIV1 harboring reverse transcriptase Y181C mutant to EC50 for wild type HIV1 NL4.3; format: functional; method in brief: as §2
[11] = tested on: Human immunodeficiency virus 1; assay: Ratio of EC50 for HIV1 harboring reverse transcriptase Y188L mutant to EC50 for wild type HIV1 NL4.3; format: functional; method in brief: as §2
[12] = target: T1, Human immunodeficiency virus type 1 reverse transcriptase (Human immunodeficiency virus 1, UniProt Q72547); assay: Inhibition of HIV1 wild-type reverse transcriptase using [3H]dTTP by scintillation counting
[13] = target: Human immunodeficiency virus type 1 reverse transcriptase (Human immunodeficiency virus 1, UniProt Q72547, K103N); assay: Inhibition of HIV1 wild-type reverse transcriptase K103N mutant using [3H]dTTP by scintillation counting
[14] = target: T1, Human immunodeficiency virus type 1 reverse transcriptase; assay: Inhibition of HIV1 wild-type reverse transcriptase Y181I/Y181C mutant using [3H]dTTP by scintillation counting
[15] = tested on: Human immunodeficiency virus 1; assay: Antiviral activity against HIV1 3B infected in human CEM cells assessed as protection of cells monitored by giant cell formation by microscopy; format: functional, organism-based; conditions: Human immunodeficiency virus 1, 3B, CCRF-CEM
Method in brief: (§3)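 Human CEM cultures (~3 × 10⁵ cells/mL) infected with ~100 CCID₅₀ per mL of HIV-1 IIIB or HIV-2 ROD, seeded with serial compound dilutions. Incubated 4 days at 37 °C; syncytium (giant cell) formation scored by microscopy. EC₅₀ = concentration protecting cells from viral cytopathicity by 50%. Means of two to three independent experiments, each in triplicate.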

[16] = tested on: Human immunodeficiency virus 2; assay: Antiviral activity against HIV-2 ROD infected in human CEM cells assessed as protection of cells monitored by giant cell formation by microscopy; format: functional, organism-based; conditions: Human immunodeficiency virus 2, ISOLATE ROD, CCRF-CEM; method in brief: as §3
[17] = tested on: Human immunodeficiency virus 1; assay: Antiviral activity against HIV1 harboring reverse transcriptase […] mutant infected in human MT4 cells assessed as inhibition of virus-induced cell death measured after 5 days of infection by MTT method; format: functional, organism-based; conditions: Human immunodeficiency virus 1, MT4, 120 h; method in brief: as §1
[18] = tested on: Human immunodeficiency virus 1; assay: Ratio of EC50 for HIV1 harboring reverse transcriptase […] mutant to EC50 for wild type HIV1 NL4.3; format: functional; method in brief: as §2
[19] = target: Human immunodeficiency virus type 1 reverse transcriptase (Human immunodeficiency virus 1, UniProt Q72547, L100I); assay: Inhibition of HIV1 wild-type reverse transcriptase L100I mutant using [3H]dTTP by scintillation counting
Method in brief: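 RNA-dependent DNA polymerase activity of recombinant RT (2–4 nM) on poly(rA)/oligo(dT) 10:1 with [3H]dTTP (1 Ci/mmol). Incubation at 37 °C. Acid-insoluble radioactivity collected on GF/C filters after 5% cold TCA, counted by scintillation.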

SMILES | CC50 [1] [nM] | EC50 [2] [nM] | selectivity ratio [3] | EC50 [4] [nM] | EC50 [5] [nM] | EC50 [6] [nM] | EC50 [7] [nM] | Ratio EC50 [8] | Ratio EC50 [9] | Ratio EC50 [10] | Ratio EC50 [11] | IC50 [12] [nM] | IC50 [13] [nM] | IC50 [14] [nM] | EC50 [15] [nM] | EC50 [16] [nM] | EC50 [17] [nM] | Ratio EC50 [18] | IC50 [19] [nM]
Cc1ccc(CNC(=O)c2[nH]c3ccc(Cl)cc3c2S(=O)(=O)c2cc(C)cc(C)c2)cc1 | 21200 | 2.1 | 10100 | 385 | 215 | > 21200 | > 21200 | >10105 | 183 | 103 | >10105 | 50 | > 20000 | > 20000 | – | – | – | – | –
COc1ccc(CNC(=O)c2[nH]c3ccc(Cl)cc3c2S(=O)(=O)c2cc(C)cc(C)c2)cc1 | 39900 | 0.21 | 190000 | 21 | 21 | > 39200 | > 39200 | >186557 | 100 | 100 | >186557 | 3.7 | > 20000 | > 20000 | – | – | – | – | –
Cc1cc(C)cc(S(=O)(=O)c2c(C(=O)NCc3ccc(Cl)cc3)[nH]c3ccc(Cl)cc23)c1 | > 51300 | 8.2 | > 6260 | 103 | 451 | > 51300 | > 51300 | >6255 | 13 | 55 | >6255 | 57 | 7500 | > 20000 | – | – | – | – | –
Cc1cc(C)cc(S(=O)(=O)c2c(C(=O)NCc3ccc([N+](=O)[O-])cc3)[nH]c3ccc(Cl)cc23)c1 | > 50200 | 2 | > 25100 | 120 | 70 | > 50200 | > 50200 | >25103 | 60 | 35 | >25103 | 50 | 218 | > 20000 | – | – | – | – | –
Cc1cc(C)cc(S(=O)(=O)c2c(C(=O)NCc3ccc(N(C)C)cc3)[nH]c3ccc(Cl)cc23)c1 | 40700 | 12.1 | 3360 | 322 | 1030 | > 40300 | > 40300 | >3332 | 27 | 85 | >3332 | – | – | – | – | – | – | – | –
Cc1cc(C)cc(S(=O)(=O)c2c(C(=O)NCCc3ccccc3C)[nH]c3ccc(Cl)cc23)c1 | > 52000 | – | > 8380 | 100 | – | – | > 51900 | >8383 | 16 | – | – | 288 | 12400 | > 20000 | 9.1 | > 10000 | 20 | 3.2 | 200
Cc1ccc(CCNC(=O)c2[nH]c3ccc(Cl)cc3c2S(=O)(=O)c2cc(C)cc(C)c2)cc1 | > 52000 | 22.9 | > 2270 | > 50000 | 1800 | – | > 51900 | >2268 | 2183 | 79 | – | 2000 | > 20000 | > 20000 | 33 | > 50000 | – | – | 16200
Cc1cc(C)cc(S(=O)(=O)c2c(C(=O)NCC(C)c3ccccc3)[nH]c3ccc(Cl)cc23)c1 (racemic) | 19900 | 0.21 | 94900 | 29 | 291 | > 19900 | > 19900 | >94938 | 138 | 1386 | >94938 | – | – | – | – | – | – | – | –
O=C1Nc2ccc(Cl)cc2[C@@](C#CC2CC2)(C(F)(F)F)O1 [EFAVIRENZ] | > 15800 | 15.9 | – | 130 | 160 | 760 | > 317 | – | – | – | – | – | – | – | – | > 10000 | 22 | – | –
Cc1ccnc2c1NC(=O)c1cccnc1N2C1CC1 [NEVIRAPINE] | > 18800 | 112 | – | > 3760 | > 3760 | > 3760 | > 3760 | – | – | – | – | – | – | – | – | > 10000 | 60 | – | –
Cc1cn([C@H]2C[C@H](N=[N+]=[N-])[C@@H](CO)O2)c(=O)[nH]c1=O [ZIDOVUDINE] | > 30600 | 3.7 | > 8270 | 16 | 6 | 33 | 16 | – | 4.3 | 1.6 | 8.9 | – | – | – | – | – | – | – | –
